Source: ChEMBL document CHEMBL1133748, “Synthesis and cytotoxic and antitumor activity of benzo[b]pyrano[3, 2-h]acridin-7-one analogues of acronycine” (J Med Chem, 2000)
Values joined by “and” are separate entries in the source; they are usually repeats but may differ in a detail not shown here. Equal values may be shown once.

What was measured:
[1] = test system: L1210; assay: In vitro inhibition of L1210 cell proliferation.; assay type: functional, cell-based; conditions: Mus musculus
Summary of the method: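 L1210 murine leukemia cells grown in RPMI 1640 with 10% fetal calf serum, 2 mM glutamine, penicillin/streptomycin, 10 mM HEPES pH 7.4. Exposed 48 h to nine serial drug dilutions in triplicate. Microculture tetrazolium assay read-out. IC50 = concentration halving optical density versus untreated controls; mean of at least 2 separate experiments.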

[2] = test system: Mus musculus; assay: Optimal therapeutic effect without toxicity in mice inoculated ip with P388 cells on day 0 with 12.5 mg/kg ip of compound on day 1; assay type: functional; conditions: route intraperitoneal
[3] = test system: Mus musculus; assay: Optimal therapeutic effect without toxicity in mice inoculated ip with C38 cells on day 0 with 3.12 mg/kg iv of compound measured on day 31; assay type: functional, MC-38
[4] = test system: Mus musculus; assay: Optimal therapeutic effect without toxicity in mice inoculated ip with P388 cells on day 0 with 12.5 mg/kg iv of compound on day 1; assay type: functional
[5] = test system: Mus musculus; assay: Optimal therapeutic effect without toxicity in mice inoculated ip with C38 cells on day 0 with 6.25 mg/kg iv of compound measured on day 31; assay type: functional, MC-38
[6] = test system: Mus musculus; assay: Optimal therapeutic effect without toxicity in mice inoculated ip with P388 cells on day 0 with 12.5 mg/kg iv of compound on day 1
[7] = test system: Mus musculus; assay: Optimal therapeutic effect without toxicity in mice inoculated ip with P388 cells on day 0 with 200 mg/kg ip of compound on day 1; assay type: functional; conditions: route intraperitoneal

Row | Compound | IC50 [1] [µM] | other results
1 | C=C1Oc2cc(OC)c3c(=O)c4cc5ccccc5cc4n(C)c3c2C1(C)C | 14.1 | 
2 | Oc1cc(O)c2c(O)c3cc4ccccc4cc3nc2c1 | 6 | 
3 | CC1(C)C=Cc2c(cc(O)c3c(O)c4cc5ccccc5cc4nc23)O1 | 10.2 | 
4 | Cn1c2cc3ccccc3cc2c(=O)c2c(O)cc3c(c21)C=CC(C)(C)O3 | 17.9 | 
5 | C=C1Oc2cc3c(c(OC)c2C1(C)C)c(=O)c1cc2ccccc2cc1n3C | 8.5 | 
6 | C=C1Oc2cc(O)c3c(=O)c4cc5ccccc5cc4n(C)c3c2C1(C)C | 9 | 
7 | COc1cc2c(c3c1c(=O)c1cc4ccccc4cc1n3C)[C@H]1OC(=O)OC1C(C)(C)O2 (stereo partly drawn) | 0.02 | T/C (survival) [2]: 327%; T/C (tumor vol) [3]: 18%; T/C (survival) [4]: 157%
8 | COc1cc2c(c3c1c(=O)c1cc4ccccc4cc1n3C)[C@@H](OC(C)=O)[C@@H](OC(C)=O)C(C)(C)O2 | 0.6 | T/C (survival) ([2]; 12.5 mg/kg): 213% and 178%; T/C (tumor vol) [5]: 4%
9 | COc1cc2c(c3c1c(=O)c1cc4ccccc4cc1n3C)[C@@H](O)[C@@H](O)C(C)(C)O2 | 40.8 | 
10 | COc1cc2c(c3c1c(=O)c1ccccc1n3C)[C@@H](OC(C)=O)[C@@H](OC(C)=O)C(C)(C)O2 (racemic) | 3.4 | T/C (survival) [6]: 202%; T/C (survival) [2]: 224%
11 | COc1cc2c(c3c1c(=O)c1ccccc1n3C)C=CC(C)(C)O2 [ACRONINE] | 19.9 | T/C (survival) [7]: 125%

The remaining compounds from weak to strong by IC50 [1], led by results:

Row | IC50 [1] [µM] | Compound | other results
12 | 4.9 | COc1c2c(cc3c1c(=O)c1cc4ccccc4cc1n3C)OC(C)(C)C=C2 | 
13 | 3.2 | C=C1Oc2cc(O)c3c(O)c4cc5ccccc5cc4nc3c2C1(C)C | 
14 | 1.9 | COc1cc2c(c3c1c(=O)c1cc4ccccc4cc1n3C)[C@@H](O)[C@@H](OC(=O)CC(C)C)C(C)(C)O2 | 
15 | 1.9 | COc1cc2c(c3c1c(=O)c1cc4ccccc4cc1n3C)C=CC(C)(C)O2 [BENZO[B]ACRONYCINE] | 
16 | 1.7 | COc1cc2c(c3c1c(=O)c1cc4ccccc4cc1n3C)[C@@H](O)[C@@H](OC(=O)c1ccccc1)C(C)(C)O2 | 
17 | 0.9 | CCC(=O)O[C@@H]1c2c(cc(OC)c3c(=O)c4cc5ccccc5cc4n(C)c23)OC(C)(C)[C@@H]1OC(=O)CC | 
18 | 0.5 | COc1cc2c(c3c1c(=O)c1cc4ccccc4cc1n3C)[C@@H](OC(=O)CC(C)C)[C@@H](OC(=O)CC(C)C)C(C)(C)O2 | 
19 | 0.5 | COc1cc2c(c3c1c(=O)c1cc4ccccc4cc1n3C)[C@@H](OC(C)=O)[C@@H](OC(=O)CC(C)C)C(C)(C)O2 | 
20 | 0.2 | COc1cc2c(c3c1c(=O)c1cc4ccccc4cc1n3C)[C@@H](OC(C)=O)[C@@H](OC(=O)c1ccccc1)C(C)(C)O2 | 
